The species named for one series is Homo sapiens. The series can be described thus: In vitro inhibition of the rate of ADP-stimulated human gel-filtered platelet aggregation (PLAGGIN). Type of series: functional. In a few lines: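 Gel-filtered human platelets at 2×10^8/mL with 0.1 mg/mL human fibrinogen and 1 mM CaCl2. Light-transmittance aggregometry at 37 °C, with aggregation started by 10 μM ADP in the presence of test compound or vehicle.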

The target in series [1] is T1, Integrin alpha-V/beta-3 (Homo sapiens, UniProt P05106+P06756). The series can be described thus: Displacement of [125I]echistatin from human recombinant alpha-v beta-3 receptor. Type of series: protein-complex assay. In a few lines:
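Cell extracts of HEK 293 stably transfected with human αvβ3 (~10 × 10^6 receptors/cell) incubated with 30 pM 125I-echistatin in Tris-HCl pH 7.8 buffer with NaCl, Ca/Mg and 0.1% BSA. Nonspecific binding with 1 μM unlabeled echistatin. Bound ligand separated by filtration on poly(ethylenimine)-soaked filters and gamma-counted. Error given as SD.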
(In general: In a radioligand displacement assay an active substance lowers the binding of a labelled ligand.)

For series [2], the species on record is Rattus norvegicus. The experiment in a line: In vitro inhibition of rat osteoclast-mediated bone resorption (BONE RES).
Series [3] has as its target T1, Integrin alpha-V/beta-3. The experiment in a line: Displacement of [125I]nonpeptide ligand (compound 7) from purified human recombinant alphaV-beta3. Type of series: protein-complex assay. In a few lines: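 αvβ3 purified from 293 cells overexpressing human recombinant receptor, captured on wheatgerm agglutinin scintillation proximity beads. Incubated with ~40 pM final 125I-labeled nonpeptide ligand in HEPES pH 7.5 binding buffer with Ca2+/Mg2+, overnight at 4 °C with rocking. Nonspecific binding with 1 μM final cold ligand. Counted by scintillation; IC50 derived. Error given as SD.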

The nature of series [4]: Half-life following a 1 mg/kg iv bolus dose to male rats (n=4). Type of series: ADME, organism-based. Also on record: dose 1 mg/kg, route intravenous. To be noted: rat, in vivo.
Series [5] concerns Rattus norvegicus. The series can be described thus: Inhibition of the increase of serum calcium levels in a dose-dependent fashion after subcutaneous infusion for 6 hr to TPTX rats at doses 0.20, 0.67, and 2 mg/kg/h. Type of series: organism-based. Details: route subcutaneous. In a few lines: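 Rats thyroparathyroidectomized and kept on a low-calcium diet; those with serum Ca < 8 mg/dL used. On day 3, anesthetized rats got subcutaneous infusion of vehicle or compound. Bovine PTH(1–34) at 0.03 nmol/h by osmotic minipump started 30 min later. Serum calcium measured at baseline and at the 4–6 h endpoint. Plasma drug levels measured by the echistatin binding bioassay.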

The target of series [6] is T1, Integrin alpha-V/beta-3. The series can be described thus: Dissociation constant of radiolabeled compound binding to alpha-v-beta-3. Type of series: protein-complex assay.

T1 sequence (P05106 27-788 limits assumed): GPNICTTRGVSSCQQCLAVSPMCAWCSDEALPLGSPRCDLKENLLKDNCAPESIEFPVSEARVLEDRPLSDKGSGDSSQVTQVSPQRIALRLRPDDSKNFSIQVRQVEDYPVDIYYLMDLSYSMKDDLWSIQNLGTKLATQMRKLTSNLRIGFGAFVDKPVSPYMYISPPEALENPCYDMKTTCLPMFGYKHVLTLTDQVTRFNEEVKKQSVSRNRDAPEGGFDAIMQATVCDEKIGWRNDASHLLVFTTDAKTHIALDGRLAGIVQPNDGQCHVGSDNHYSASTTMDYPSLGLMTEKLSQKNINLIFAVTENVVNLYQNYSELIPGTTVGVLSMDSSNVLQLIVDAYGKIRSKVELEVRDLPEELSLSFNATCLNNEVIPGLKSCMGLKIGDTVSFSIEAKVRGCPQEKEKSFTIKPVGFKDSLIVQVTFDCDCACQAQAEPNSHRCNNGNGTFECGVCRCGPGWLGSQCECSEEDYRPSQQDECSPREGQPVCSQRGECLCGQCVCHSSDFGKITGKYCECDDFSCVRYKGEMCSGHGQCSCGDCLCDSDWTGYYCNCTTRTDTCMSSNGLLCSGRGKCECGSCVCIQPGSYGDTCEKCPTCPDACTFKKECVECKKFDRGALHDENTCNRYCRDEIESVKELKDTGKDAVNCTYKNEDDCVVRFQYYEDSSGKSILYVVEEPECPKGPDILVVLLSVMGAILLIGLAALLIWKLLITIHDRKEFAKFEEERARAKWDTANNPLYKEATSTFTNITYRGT
T1 sequence (P06756 31-889 limits assumed): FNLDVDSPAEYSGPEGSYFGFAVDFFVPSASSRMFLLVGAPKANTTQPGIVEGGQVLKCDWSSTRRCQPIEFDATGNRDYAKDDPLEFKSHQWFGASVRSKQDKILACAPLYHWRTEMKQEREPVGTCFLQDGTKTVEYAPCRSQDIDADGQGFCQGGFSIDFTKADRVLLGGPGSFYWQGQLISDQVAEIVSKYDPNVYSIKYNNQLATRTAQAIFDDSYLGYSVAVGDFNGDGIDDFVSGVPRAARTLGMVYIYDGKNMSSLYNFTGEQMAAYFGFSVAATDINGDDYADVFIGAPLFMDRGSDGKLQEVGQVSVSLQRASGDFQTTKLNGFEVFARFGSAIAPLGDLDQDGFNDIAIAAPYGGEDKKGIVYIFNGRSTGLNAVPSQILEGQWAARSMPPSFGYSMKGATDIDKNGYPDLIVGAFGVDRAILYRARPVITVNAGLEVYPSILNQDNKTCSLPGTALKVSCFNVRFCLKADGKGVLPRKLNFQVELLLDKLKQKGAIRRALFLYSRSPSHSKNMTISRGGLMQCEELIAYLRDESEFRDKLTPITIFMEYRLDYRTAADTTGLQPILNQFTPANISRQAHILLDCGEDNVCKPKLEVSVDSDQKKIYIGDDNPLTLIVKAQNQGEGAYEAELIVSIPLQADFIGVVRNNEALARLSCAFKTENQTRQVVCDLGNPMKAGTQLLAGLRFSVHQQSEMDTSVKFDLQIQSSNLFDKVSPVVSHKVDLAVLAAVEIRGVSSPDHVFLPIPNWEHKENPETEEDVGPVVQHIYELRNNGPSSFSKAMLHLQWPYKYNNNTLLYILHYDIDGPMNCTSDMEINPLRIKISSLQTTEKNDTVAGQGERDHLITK
T1 sequence (P06756 891-1048 limits assumed): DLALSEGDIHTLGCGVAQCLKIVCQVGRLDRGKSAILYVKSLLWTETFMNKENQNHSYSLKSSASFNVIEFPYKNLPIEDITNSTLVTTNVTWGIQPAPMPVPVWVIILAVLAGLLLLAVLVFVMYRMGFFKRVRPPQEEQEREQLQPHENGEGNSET

Broadly, the IC50 is the concentration at which inhibition is half-maximal. As to `Nc1cccc(CCc2ccc(C(=O)NC[C@H](NS(=O)(=O)c3ccccc3)C(=O)O)cc2)n1`, the IC50 amounted to 140 nM in the series filed under Homo sapiens, 0.4 nM on Integrin alpha-V/beta-3 [1], 8 nM in the series listed under Rattus norvegicus [2] and 0.44 nM on Integrin alpha-V/beta-3 [3].
In general, half-life refers to the time needed for the level to fall by half in the phase considered. Read a high half-life as slow loss. As for `O=C(NC[C@H](NS(=O)(=O)c1ccccc1)C(=O)O)c1ccc(CCc2ccc3c(n2)NCCC3)cc1`, the concentration for half-maximal inhibition (IC50) was determined as 260 nM in the series filed under Homo sapiens; 0.3 nM on Integrin alpha-V/beta-3 [1]; 3 nM in the series filed under Rattus norvegicus [2]; 200 nM in the series with Rattus norvegicus [5]; 0.07 nM at Integrin alpha-V/beta-3 [3]. In series [4], the half-life was < 30 min.
Turning to `N=C(N)NCCOc1ccc(C(=O)NC[C@H](NS(=O)(=O)c2ccccc2)C(=O)O)cc1`, the IC50 in the series filed under Homo sapiens worked out at 17 nM; on Integrin alpha-V/beta-3 [1], 1.8 nM; in the series filed under Rattus norvegicus [2], 300 nM; on Integrin alpha-V/beta-3 [3], 10.7 nM.
`O=C(NC[C@H](NS(=O)(=O)c1ccccc1)C(=O)O)c1ccc(OCCNC2=NCCCN2)cc1`: the IC50 in the series listed under Homo sapiens came to 44 nM; at Integrin alpha-V/beta-3 [1], 0.7 nM; in the series filed under Rattus norvegicus [2], 46 nM; on Integrin alpha-V/beta-3 [3] it was 0.93 nM.
What is called Kd is the concentration at which binding is half-saturated. A lower Kd goes with higher affinity. As for `Nc1cccc(CCc2ccc(C(=O)NC[C@H](NS(=O)(=O)c3ccc(I)cc3)C(=O)O)cc2)n1`, the IC50 is 1600 nM in the series filed under Homo sapiens, 0.1 nM at Integrin alpha-V/beta-3 [1] and 0.08 nM at Integrin alpha-V/beta-3 [3]. Also, binding on Integrin alpha-V/beta-3 [6] was put at a Kd of 0.06 nM.
As for `O=C(NC[C@H](NS(=O)(=O)c1ccccc1)C(=O)O)c1ccc(OCCC2CCNCC2)cc1`, the values for the IC50 in the series filed under Homo sapiens, on Integrin alpha-V/beta-3 [1] and at Integrin alpha-V/beta-3 [3] were 10 nM, > 1000 nM and > 1000 nM, respectively.

These data come from ChEMBL document CHEMBL1133445, “Nonpeptide alpha(v)beta(3) antagonists. 1. Transformation of a potent, integrin-selective alpha(IIb)beta(3) antagonist into a potent alpha(v)beta(3) antagonist” (J Med Chem, 2000).
